Measured values as given in ChEMBL document CHEMBL1130160 (J Med Chem, 1997).

What was measured:
[1] = target: Estrogen receptor (Homo sapiens, UniProt Q92731+P03372); conditions: mcf7
[2] = tested on: Rattus norvegicus; assay: Minimum effective dose at which significant increase in uterine eosinophil peroxidase (EPO) activity in rat was determined (in vivo); assay type: functional; conditions: read-out: MED
[3] = tested on: Rattus norvegicus; assay: Percent decrease in serum cholesterol relative to OVX control at 1.0 mg/kg in rats; assay type: functional
Method in brief: (§1)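 OVX Sprague–Dawley rats (75 days old), 5–6 per group, dosed once daily by oral gavage for 4 consecutive days, starting 14 days after ovariectomy. Vehicle was 20% β-hydroxycyclodextrin at 1 mL/kg, or 1.5% carboxymethylcellulose in some cases. Rats were fasted after the last dose and bled by cardiac puncture next morning.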

[4] = tested on: Rattus norvegicus; assay: Minimum effective dose at which significant increase in uterine weight/body weight in rat was determined (in vivo); assay type: functional; conditions: read-out: MED
Method in brief: (§2)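 In 75-day OVX Sprague–Dawley rats dosed orally for 4 days, beginning 2 weeks post-ovariectomy with 5–6 rats per group, whole uteri were weighed the morning after fasting. MED is the lowest dose giving a significant (p≤0.05) rise in uterine weight/body weight, expressed as % increase over OVX controls ±SE.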

[5] = tested on: Rattus norvegicus; assay: Dose required to reduce serum cholesterol by 50% relative to OVX controls was determined (in vivo); assay type: functional
Method in brief: as §1

[6] = tested on: Rattus norvegicus; assay: Percent decrease in serum cholesterol relative to OVX control at 10 mg/kg in rat was determined (in vivo); assay type: functional
Method in brief: as §1

[7] = tested on: Rattus norvegicus; assay: Percent decrease in serum cholesterol relative to OVX control at 0.1 mg/kg in rats; assay type: functional
Method in brief: as §1

[8] = tested on: Rattus norvegicus; assay: Percent decrease in serum cholesterol relative to OVX control at 1 mg/kg in rat; assay type: functional
Method in brief: as §1

[9] = tested on: Rattus norvegicus; assay: Percent decrease in serum cholesterol relative to OVX control at 0.1 mg/kg in rat was determined (in vivo); assay type: functional
Method in brief: as §1

[10] = tested on: Rattus norvegicus; assay: Minimum effective dose at which significant increase in uterine weight/body weight in rat was determined (in vivo); expressed as % increase relative to ovariectomized (OVX) controls; assay type: functional
Method in brief: as §2

`O=C(c1ccc(OCCN2CCCCC2)cc1)c1c(-c2cccs2)sc2cc(O)ccc12` was tested, and the IC50 [1] was 20 nM, the minimal effective dose [2] was over 10 mg/kg and the Decrease [3] was -0.9%. It also gave a minimal effective dose [4] of 1 mg/kg and an ED50 [5] of 11 mg/kg.
`O=C(c1ccc(OCCN2CCCCC2)cc1)c1c(-c2ccsc2)sc2cc(O)ccc12` gave an IC50 [1] of 10 nM, a Decrease [6] of 31.8% and a minimal effective dose [2] of over 10 mg/kg. It also gave a Decrease [7] of 0.6%, a minimal effective dose [4] of 10 mg/kg and an ED50 [5] of over 10 mg/kg.
Work on `CC(C)c1sc2cc(O)ccc2c1C(=O)c1ccc(OCCN2CCCCC2)cc1` yielded a Decrease [6] of 35%, a minimal effective dose [2] of over 10 mg/kg and a Decrease [7] of 12.4%. For the same molecule, the Decrease [3] was 30.5%, the minimal effective dose [4] was over 10 mg/kg and the ED50 [5] was over 10 mg/kg.
Molecule `COc1ccc(-c2sc3cc(OC)ccc3c2C(=O)c2ccc(OCCN3CCCCC3)cc2)cc1.Cl` has a Decrease [8] of 78%, an IC50 [1] of 300 nM and a Decrease [9] of 62.2%. It also gave a Decrease [6] of 68.5%, a minimal effective dose [2] of over 10 mg/kg and an Increase [10] of 57.3%. The minimal effective dose [4] was 0.1 mg/kg and the ED50 [5] was under 0.1 mg/kg.
Molecule `Cc1ccc(-c2sc3cc(O)ccc3c2C(=O)c2ccc(OCCN3CCCCC3)cc2)cc1.Cl` has a Decrease [8] of 26.5%, an IC50 [1] of 50 nM and a Decrease [9] of 12.2%. For the same molecule, the Decrease [6] was 69.1%, the minimal effective dose [2] was over 10 mg/kg and the Increase [10] was 34.6%. The minimal effective dose [4] was 1 mg/kg and the ED50 [5] was 2.9 mg/kg.
`O=C(c1ccc(OCCN2CCCCC2)cc1)c1c(C2CCCCC2)sc2cc(O)ccc12` was tested, and the Decrease [6] was 61.7%, the minimal effective dose [2] was over 10 mg/kg and the Increase [10] was 30.2%. The Decrease [7] was -0.1%, the Decrease [3] was 52.9% and the minimal effective dose [4] was 1 mg/kg. For the same molecule, the ED50 [5] was 2.1 mg/kg.
For `O=C(c1ccc(OCCN2CCCCC2)cc1)c1c(-c2ccc(O)cc2)sc2ccc(O)cc12`, the Decrease [8] was 3.7%, the IC50 [1] was 100 nM and the Decrease [9] was 10.4%. For the same molecule, the Decrease [6] was 22.6%, the minimal effective dose [2] was over 10 mg/kg and the minimal effective dose [4] was over 10 mg/kg.
With `O=C(c1ccc(OCCN2CCCCC2)cc1)c1c(-c2cccc3ccccc23)sc2cc(O)ccc12` the IC50 [1] was 0.8 nM, the Decrease [6] was 67.8% and the minimal effective dose [2] was over 10 mg/kg. The Decrease [7] was 40.1%, the Decrease [3] was 53.9% and the minimal effective dose [4] was over 10 mg/kg. It also gave an ED50 [5] of 0.5 mg/kg.
With `Cl.O=C(c1ccc(OCCN2CCCCC2)cc1)c1c(-c2ccccc2)sc2cc(O)ccc12` the Decrease [8] was 53.4%, the IC50 [1] was 2.5 nM and the Decrease [9] was 55.6%. For the same molecule, the Decrease [6] was 66%, the minimal effective dose [2] was over 10 mg/kg and the Increase [10] was 38.7%. For the same molecule, the minimal effective dose [4] was 0.1 mg/kg and the ED50 [5] was under 0.1 mg/kg.
With `O=C(c1ccc(OCCN2CCCCC2)cc1)c1c(-c2ccncc2)sc2cc(O)ccc12` the IC50 [1] was 100 nM, the Decrease [6] was 47.6% and the minimal effective dose [2] was over 10 mg/kg. For the same molecule, the Increase [10] was 33.3%, the Decrease [7] was 7.2% and the Decrease [3] was 24%. The minimal effective dose [4] was 1 mg/kg and the ED50 [5] was 14.6 mg/kg.
`O=C(c1ccc(OCCN2CCCCC2)cc1)c1c(C2CCCC2)sc2cc(O)ccc12` showed a Decrease [6] of 69.6%, a minimal effective dose [2] of over 10 mg/kg and a Decrease [7] of 18.4%. It also gave a Decrease [3] of 55.6%, a minimal effective dose [4] of over 10 mg/kg and an ED50 [5] of 1.2 mg/kg.
`Cl.O=C(c1ccc(OCCN2CCCCC2)cc1)c1c(-c2ccc(Cl)cc2)sc2cc(O)ccc12` was tested, and the Decrease [8] was 69.9%, the IC50 [1] was 1 nM and the Decrease [9] was 32.3%. It also gave a Decrease [6] of 65%, a minimal effective dose [2] of over 10 mg/kg and an Increase [10] of 56.5%. The minimal effective dose [4] was 0.1 mg/kg and the ED50 [5] was 0.3 mg/kg.
In the case of `Cc1sc2cc(O)ccc2c1C(=O)c1ccc(OCCN2CCCCC2)cc1`, the Decrease [6] is reported as 62.9%, the minimal effective dose [2] is reported as over 10 mg/kg and the Decrease [7] is reported as 8.3%. The Decrease [3] was 53.8%, the minimal effective dose [4] was over 10 mg/kg and the ED50 [5] was 1.8 mg/kg.
Molecule `CC/C(=C(\c1ccccc1)c1ccc(OCCN(C)C)cc1)c1ccccc1` [TAMOXIFEN] has a Decrease [8] of 71.1%, a Decrease [9] of 39.2% and a Decrease [6] of 67%. For the same molecule, the minimal effective dose [2] was 0.1 mg/kg, the Increase [10] was 62.4% and the minimal effective dose [4] was 0.1 mg/kg. It also gave an ED50 [5] of 0.2 mg/kg.
`COc1ccc2c(C(=O)c3ccc(OCCN4CCCCC4)cc3)c(-c3ccc(O)cc3)sc2c1` was tested, and the Decrease [8] was 64.5%, the IC50 [1] was 250 nM and the Decrease [9] was 54.8%. It also gave a Decrease [6] of 50%, a minimal effective dose [2] of over 10 mg/kg and an Increase [10] of 33.5%. The minimal effective dose [4] was 1 mg/kg and the ED50 [5] was under 0.1 mg/kg.
`O=C(c1ccc(OCCN2CCCCC2)cc1)c1c(-c2ccc(O)cc2)sc2cc(O)c(F)cc12` gave a Decrease [8] of 4.1%, an IC50 [1] of 3 nM and a Decrease [9] of 4.6%. It also gave a Decrease [6] of 31.6%, a minimal effective dose [2] of over 10 mg/kg and a minimal effective dose [4] of over 10 mg/kg. For the same molecule, the ED50 [5] was over 10 mg/kg.
